In ChEMBL document CHEMBL1275313, “Synthesis and biological evaluation of novel 10-benzyl-substituted 4,5-dichloro-10H-anthracen-9-ones as inhibitors of keratinocyte hyperproliferation” (Eur J Med Chem, 2010):

Columns and labels:
[1] = system: HaCaT; assay: Antiproliferative activity against human HaCaT cells after 48 hrs by phase contrast microscopy; assay type: functional, cell-based
How it was run: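 HaCaT human keratinocytes were grown in DMEM with 10% fetal calf serum, penicillin and streptomycin at 37 °C under 8% CO2. After 48 h of exposure, dispersed cells were counted by phase-contrast microscopy. Inhibition = (1 − test/control) × 100, with test N = 3 and control N = 6–8. Significance was tested by Student's t-test. IC50 was obtained by nonlinear regression.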

[2] = system: Radical scavenging activity; assay: Antioxidant activity assessed as DPPH free radical scavenging activity by spectrophotometry; assay type: functional
How it was run: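 DPPH radical decrease read spectrophotometrically as absorbance at 520 nm. Percent interaction = (1 − test absorbance/control absorbance) × 100, with test means from N = 3 and control means from N = 8. EC50 is the concentration giving a 50% drop in DPPH absorbance, obtained by nonlinear regression. NDGA and α-tocopherol served as positive controls.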

[3] = system: HaCaT; assay: Cytotoxicity against human HaCaT cells assessed as LDH release at 2 uM after 4 hrs; assay type: cell-based
How it was run: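 HaCaT cells were exposed to test compound for 4 h at 37 °C. Extracellular LDH activity was measured by the UV method with pyruvate and NADH and expressed in mU/mL. The vehicle control was 0.2% DMSO in culture medium, and Brij 35 with ultrasound was the positive control. N = 3, SD < 10%.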

Row | EC50 [2] [µM] | Compound | IC50 [1] [µM] | Activity [3] [mU/ml]
1 | > 50 | O=C1c2cccc(Cl)c2C(Cc2cccc(O)c2)c2c(Cl)cccc21 | 15 | –
2 | > 50 | O=C1c2cccc(Cl)c2C(Cc2ccc(OCc3ccccc3)c(OCc3ccccc3)c2)c2c(Cl)cccc21 | > 50 | –
3 | > 50 | COc1ccc(OC)c(CC2c3c(Cl)cccc3C(=O)c3cccc(Cl)c32)c1 | 3.8 | 60.6
4 | > 50 | O=C1c2cccc(Cl)c2C(Cc2ccc([N+](=O)[O-])cc2[N+](=O)[O-])c2c(Cl)cccc21 | 17 | –
5 | > 50 | COc1cccc(CC2c3c(Cl)cccc3C(=O)c3cccc(Cl)c32)c1 | 2 | 65
6 | > 50 | O=C1c2cccc(Cl)c2C(Cc2ccc([N+](=O)[O-])cc2)c2c(Cl)cccc21 | > 50 | –
7 | > 50 | COc1ccccc1CC1c2c(Cl)cccc2C(=O)c2cccc(Cl)c21 | > 50 | –
8 | > 50 | O=C1c2cccc(Cl)c2C(Cc2ccc(Cl)cc2)c2c(Cl)cccc21 | 36 | –
9 | > 50 | COc1ccc(CC2c3c(Cl)cccc3C(=O)c3cccc(Cl)c32)cc1OCc1ccccc1 | > 50 | –
10 | > 50 | O=C1c2cccc(Cl)c2C(Cc2ccccc2)c2c(Cl)cccc21 | 4.3 | 69.6
11 | > 50 | COc1ccc(CC2c3c(Cl)cccc3C(=O)c3cccc(Cl)c32)cc1O | 0.7 | 69.5
12 | > 50 | O=C1c2cccc(Cl)c2C(Cc2cccc(OCc3ccccc3)c2)c2c(Cl)cccc21 | 22 | –
13 | > 50 | O=C1c2cccc(Cl)c2C(Cc2ccc(O)cc2)c2c(Cl)cccc21 | 19 | –
14 | > 50 | COc1cc(CC2c3c(Cl)cccc3C(=O)c3cccc(Cl)c32)cc(OC)c1OC | > 50 | –
15 | > 50 | O=C1c2cccc(Cl)c2C(Cc2ccccc2[N+](=O)[O-])c2c(Cl)cccc21 | > 50 | –
16 | > 50 | Cc1ccc(C2c3c(Cl)cccc3C(=O)c3cccc(Cl)c32)cc1 | > 50 | –
17 | > 50 | O=C1c2cccc(Cl)c2C(Cc2ccccc2Cl)c2c(Cl)cccc21 | 30 | –
18 | > 50 | COc1cc(CC2c3c(Cl)cccc3C(=O)c3cccc(Cl)c32)cc(OC)c1 | 24 | –
19 | 29.5 | O=C1c2cccc(Cl)c2Cc2c(Cl)cccc21 | – | 64.4
20 | > 50 | COc1ccc(CC2c3c(Cl)cccc3C(=O)c3cccc(Cl)c32)cc1OC | 5 | 68.4
21 | > 50 | O=C1c2cccc(Cl)c2C(Cc2ccc(OCc3ccccc3)cc2)c2c(Cl)cccc21 | 36 | –
22 | 6.3 | O=C1c2cccc(Cl)c2C(Cc2ccc(O)c(O)c2)c2c(Cl)cccc21 | 18 | 76.6
23 | > 50 | O=C1c2cccc(Cl)c2C(c2ccccc2)c2c(Cl)cccc21 | > 50 | –
24 | > 50 | Cc1ccc(CC2c3c(Cl)cccc3C(=O)c3cccc(Cl)c32)cc1 | 44 | –
25 | > 50 | O=C1c2cccc(Cl)c2C(Cc2cccc([N+](=O)[O-])c2)c2c(Cl)cccc21 | 5 | 69.9
26 | > 50 | O=C1c2cccc(Cl)c2C(Cc2ccc(C(F)(F)F)cc2)c2c(Cl)cccc21 | 25 | –
27 | > 50 | COc1ccc(C2c3c(Cl)cccc3C(=O)c3cccc(Cl)c32)cc1 | 20 | –
28 | 16.7 | O=C1c2c(O)cccc2Cc2cccc(O)c21 [ANTHRALIN] | – | 122.8
29 | > 50 | COc1ccc(CC2c3c(Cl)cccc3C(=O)c3cccc(Cl)c32)cc1 | 5 | 57.6
